Assay results reported in ChEMBL document CHEMBL1142277, “Toward a structure-based model of salvinorin A recognition of the kappa-opioid receptor” (J Med Chem, 2008).

Assays:
Assay type in all cases: cell-based
[1] = target: Mu-type opioid receptor (Rattus norvegicus, UniProt P33535, W318A); test: Displacement of [3H]diprenorphine from rat mu opioid receptor W318A mutant expressed in HEK293 cells
In short: (§1)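 Whole-cell binding: HEK-293 cells transiently transfected (calcium phosphate, 10–20 µg pcDNA) with wild-type, point-mutant or chimeric receptor, harvested 48–72 h later, washed and resuspended in 25 mM HEPES pH 7.4. Incubated with [3H]-diprenorphine, room temperature, 90 min. Separation by filtration on PEI-presoaked GF/C filters, scintillation counting. Nonspecific binding with 100 µM naloxone, norBNI or salvinorin A. Triplicates, nonlinear regression.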

[2] = Displacement of [3H]diprenorphine from chimeric rat kappa opioid receptor (1-227)/mouse delta opioid receptor (215-372) expressed in HEK293 cells; in short: as §1
[3] = Displacement of [3H]diprenorphine from chimeric rat kappa opioid receptor (1-141)/mu opioid receptor (151-398) expressed in HEK293 cells; in short: as §1
[4] = Displacement of [3H]diprenorphine from chimeric rat kappa opioid receptor (1-141)/mu opioid receptor (151-233)/kappa opioid receptor (228-380) expressed in HEK293 cells; in short: as §1
[5] = Displacement of [3H]diprenorphine from chimeric rat mu opioid receptor (1-150)/kappa opioid receptor (142-380) expressed in HEK293 cells; in short: as §1
[6] = target: Kappa-type opioid receptor (Rattus norvegicus, UniProt P34975, Y313A); test: Displacement of [3H]diprenorphine from rat kappa opioid receptor Y313A mutant expressed in HEK293 cells; in short: as §1
Kappa-type opioid receptor (Rattus norvegicus, UniProt P34975, Y313A), sequence (P34975 whole entry Y313A): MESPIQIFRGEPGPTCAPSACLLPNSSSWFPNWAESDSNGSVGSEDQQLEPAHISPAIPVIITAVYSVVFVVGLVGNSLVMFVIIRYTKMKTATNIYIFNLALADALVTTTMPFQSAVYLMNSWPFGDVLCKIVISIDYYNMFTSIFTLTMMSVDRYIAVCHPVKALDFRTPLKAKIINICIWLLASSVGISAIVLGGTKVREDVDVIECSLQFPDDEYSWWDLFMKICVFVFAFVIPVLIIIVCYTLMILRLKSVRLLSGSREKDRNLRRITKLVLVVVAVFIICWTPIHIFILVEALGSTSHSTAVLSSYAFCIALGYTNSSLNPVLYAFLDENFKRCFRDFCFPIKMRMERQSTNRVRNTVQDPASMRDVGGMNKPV

[7] = Displacement of [3H]diprenorphine from chimeric rat kappa opioid receptor (1-227)/mu opioid receptor (234-398) expressed in HEK293 cells; in short: as §1
[8] = Displacement of [3H]diprenorphine from chimeric rat mu opioid receptor (1-233)/kappa opioid receptor (228-380) expressed in HEK293 cells; in short: as §1
[9] = Displacement of [3H]diprenorphine from chimeric rat kappa opioid receptor (1-141)/mouse delta opioid receptor (132-372) expressed in HEK293 cells; in short: as §1
[10] = target: Kappa-type opioid receptor (Rattus norvegicus, UniProt P34975); test: Displacement of [3H]diprenorphine from rat kappa opioid receptor expressed in HEK293 cells; in short: as §1
Kappa-type opioid receptor (Rattus norvegicus, UniProt P34975), sequence (P34975 whole entry): as the sequence (P34975 whole entry Y313A) above, with A313Y counted along it

[11] = target: Mu-type opioid receptor (Rattus norvegicus, UniProt P33535); test: Displacement of [3H]diprenorphine from rat mu opioid receptor expressed in HEK293 cells; in short: as §1
Mu-type opioid receptor (Rattus norvegicus, UniProt P33535), sequence (P33535 whole entry): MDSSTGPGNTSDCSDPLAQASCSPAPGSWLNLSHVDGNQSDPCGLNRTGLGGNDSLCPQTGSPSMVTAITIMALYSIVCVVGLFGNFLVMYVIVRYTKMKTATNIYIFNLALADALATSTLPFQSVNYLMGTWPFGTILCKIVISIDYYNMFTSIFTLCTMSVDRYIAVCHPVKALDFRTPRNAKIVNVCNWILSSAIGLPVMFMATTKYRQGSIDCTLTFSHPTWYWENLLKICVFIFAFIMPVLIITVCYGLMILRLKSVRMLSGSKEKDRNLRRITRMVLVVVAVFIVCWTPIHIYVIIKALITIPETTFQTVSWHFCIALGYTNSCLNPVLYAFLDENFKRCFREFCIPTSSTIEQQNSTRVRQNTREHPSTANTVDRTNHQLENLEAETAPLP

[12] = Displacement of [3H]diprenorphine from chimeric rat mu opioid receptor (1-150)/kappa opioid receptor (142-227)/mu opioid receptor (234-398) expressed in HEK293 cells; in short: as §1

Mu-type opioid receptor (Rattus norvegicus, UniProt P33535, W318A), sequence (P33535 whole entry W318A): as the sequence (P33535 whole entry) above, with W318A counted along it

SMILES	Ki [1]	Ki [2]	Ki [3]	Ki [4]	Ki [5]	Ki [6]	Ki [7]	Ki [8]	Ki [9]	Ki [10]	Ki [11]	Ki [12]
COC(=O)[C@@H]1C[C@H](C(=O)c2ccccc2)C(=O)[C@H]2[C@@]1(C)CC[C@H]1C(=O)O[C@H](c3ccoc3)C[C@]21C	426 nM	450 nM	1610 nM	8320 nM	4110 nM	3870 nM	9400 nM	2310 nM	> 10000 nM	1380 nM	245 nM	615 nM
COC(=O)[C@@H]1C[C@H](OC(C)=O)C(=O)[C@H]2[C@@]1(C)CC[C@H]1C(=O)O[C@H](c3ccoc3)C[C@]21C [SALVINORIN A]	–	–	–	522 nM	–	–	–	–	–	–	–	458 nM
